Activity calls are given as the source filed them. No cut-off for these calls is given here.
Columns and labels:
Mus musculus = assay: Toxicity in mouse assessed as increase in reticulocyte population at 200 mg/kg, po dosed once daily for 2 months as 5 days per week schedule; conditions: in vivo, 120 h
[1] = Toxicity in Sprague-Dawley rat assessed as induction of mortality at 200 mg/kg, po dosed once daily for 2 months as 5 days per week schedule; format: organism-based; conditions: in vivo, 120 h
Rattus norvegicus = assay: Iron scavenging activity in 59Fe-ferritin-loaded rat assessed as iron mobilization level at 150 umol/kg, po dosed 1 hr after 59Fe-ferritin injection and measured 24 hrs after 59Fe-ferritin injection by gamma counting method relative to control; format: functional, organism-based
Procedure, shortened: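 Male SD rats, 300 g, fasted overnight, given about 1 μC 59Fe-ferritin i.v. under isoflurane. Chelator gavaged 1 h later, then rats housed in metabolic cages; food returned 1 h after dosing. Killed 24 h after 59Fe-ferritin. Urine, faeces, liver and gut gamma-counted. 8 rats per condition.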

[2] = Cmax in Sprague-Dawley rat at 150 umol/kg, po measured up to 1440 mins by LC/MS/MS analysis; format: ADME, organism-based; design: dose 150 umol/kg, route oral; conditions: in vivo

With `Cc1c(O)c(O)cc[n+]1[C@@H](CO)Cc1ccccc1.[Cl-]` the Activity (Mus musculus) was “Non-Toxic”, the Activity [1] was “Non-Toxic” and the Activity (Rattus norvegicus) was “Active”. The Cmax [2] was 19900 ng/mL.
